# Test results reported in article PMC6542277 (Journal of medicinal chemistry, 2018).
# Where a SMILES comes first, the peptide text is derived from it. Bridges are numbered along the chain shown (N, C = ends). Roman numbers before positions name the chains, in order. [ ]: non-standard residue; d: D form. The star is where a group is joined. X1 = CN1C(=CC=CC=CC2=[N+](CCCCCC(=O)*)c3ccc4ccccc4c3C2(C)C)C(C)(C)c2c1ccc1ccccc21; AEEEA = NCCOCCOCCOCC(=O)O
# Legend:
# [1] = test system: OE33 xenograft tumors; assay: In vivo whole-body NIR fluorescence imaging; conditions: nude mice, OE33 xenograft, 300 μM in 150 μL PBS via tail vein, NIR fluorescence
# [2] = In vivo whole-body NIR fluorescence imaging; conditions: mouse, in vivo, iv, 300 uM, 150 uL
# [3] = test system: OE33 cells; assay: Apparent dissociation constant by flow cytometry; assay type: binding, human; conditions: from kd on OE33 cells
# Summary of the method: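 Labelled heterodimer serially diluted in PBS (0, 10, 25, 50, 100, 200 nM) and incubated with OE33 cells at 4°C for 1 h, then washed in cold PBS. Mean fluorescence was read by flow cytometry. kd = 1/ka came from a least-squares fit to I = (I0 + Imax·ka[X])/(I0 + ka[X]), where I0 is the no-peptide intensity and Imax the saturation intensity.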
# [4] = Stability in PBS containing 0.1% BSA; assay type: physicochemical; conditions: 0.01 mol/L PBS, pH 7.4, 37°C, HPLC at 0.5, 2, 6 and 12 hours
# [5] = test system: OE33 cells; assay: Apparent association time constant by flow cytometry; assay type: binding, human; conditions: 1 μM peptide, 4°C
# Summary of the method: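 OE33 cells grown to ~80% confluence, detached with PBS-based dissociation buffer, then held with 1 μM labelled heterodimer at 4°C for periods of 0–60 min. Cells were centrifuged, washed in cold PBS and fixed in 4% PFA before flow cytometry. Median fluorescence was ratioed to peptide-free cells, and k was fitted to y(t) = Imax[1−exp(−kt)].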
# [6] = Hydrophilicity; assay type: physicochemical; conditions: triethyleneglycol linker (E3); method not given
# [7] = test system: SKBr3 cells; assay: Internalization, confocal images over time; assay type: cell-based, human
# [8] = Acute toxicity on histology; assay type: in vivo, mouse; conditions: nude mice after systemic injection of 300 μM, 150 μL PBS
# [9] = target: EGFR (Homo sapiens, UniProt P00533); assay: siRNA knockdown of EGFR, confocal binding; assay type: cell-based; conditions: confocal microscopy; mean of 5 cells from 3 images; P=3.6×10^−4
# Chain of EGFR (P00533 25-1210): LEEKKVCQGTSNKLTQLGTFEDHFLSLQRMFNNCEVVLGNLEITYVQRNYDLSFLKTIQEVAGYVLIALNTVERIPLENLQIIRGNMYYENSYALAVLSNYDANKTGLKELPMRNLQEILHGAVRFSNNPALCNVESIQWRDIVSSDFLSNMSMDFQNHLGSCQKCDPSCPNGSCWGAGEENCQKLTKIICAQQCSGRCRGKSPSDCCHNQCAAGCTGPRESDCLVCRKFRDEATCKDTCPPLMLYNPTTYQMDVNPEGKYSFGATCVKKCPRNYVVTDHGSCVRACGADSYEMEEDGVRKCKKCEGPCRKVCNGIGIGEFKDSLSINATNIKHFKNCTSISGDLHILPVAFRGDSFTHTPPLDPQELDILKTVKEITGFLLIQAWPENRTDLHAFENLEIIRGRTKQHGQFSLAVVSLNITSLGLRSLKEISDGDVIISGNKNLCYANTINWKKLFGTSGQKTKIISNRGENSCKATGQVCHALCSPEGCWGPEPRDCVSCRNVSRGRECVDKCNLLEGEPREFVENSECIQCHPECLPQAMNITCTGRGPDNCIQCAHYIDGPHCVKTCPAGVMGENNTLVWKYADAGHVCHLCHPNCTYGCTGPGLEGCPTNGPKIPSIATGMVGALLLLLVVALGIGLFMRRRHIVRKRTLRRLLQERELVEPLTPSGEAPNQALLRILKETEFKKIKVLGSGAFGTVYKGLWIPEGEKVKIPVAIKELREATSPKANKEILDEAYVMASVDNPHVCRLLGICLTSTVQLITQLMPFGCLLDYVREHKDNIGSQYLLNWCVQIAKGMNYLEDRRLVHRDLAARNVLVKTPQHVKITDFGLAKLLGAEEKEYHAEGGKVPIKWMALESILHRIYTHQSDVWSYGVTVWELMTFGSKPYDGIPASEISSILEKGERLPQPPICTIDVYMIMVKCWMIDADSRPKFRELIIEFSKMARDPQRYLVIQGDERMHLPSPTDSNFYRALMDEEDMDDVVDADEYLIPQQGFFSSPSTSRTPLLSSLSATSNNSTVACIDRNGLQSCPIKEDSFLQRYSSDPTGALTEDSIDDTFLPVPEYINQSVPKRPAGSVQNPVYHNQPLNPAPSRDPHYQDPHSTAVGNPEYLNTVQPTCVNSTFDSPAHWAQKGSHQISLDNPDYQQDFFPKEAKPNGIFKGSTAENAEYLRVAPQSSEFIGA
# [10] = test system: EGFR/ErbB2 signaling (p-EGFR, p-ErbB2, p-AKT, p-ERK) in SKBr3 cells; assay: Effect on cell signaling, Western blot; assay type: cell-based, human
# [11] = test system: Barrett's neoplasia (HGD and EAC); assay: Binding to human esophageal specimens ex vivo, confocal microscopy; conditions: for AUC of ROC curve: human FFPE esophageal specimens ex vivo, HGD and EAC versus SQ and BE
# Summary of the method: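 Archived FFPE human esophagus cut at 10 μm, deparaffinized, rehydrated, then given two-step acidic plus protease antigen retrieval. Sections were blocked with protein serum for 10 min, stained with 0.5 μM heterodimer for 10 min in the dark at RT, then anti-EGFR and anti-ErbB2 antibodies with secondaries. Mean intensity came from three 20×20 μm2 epithelial boxes, avoiding saturated regions. SQ/BE/HGD/EAC groups (n = 31, 8, 23, 12) compared by unpaired t test and one-way ANOVA.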
# [12] = Enzymatic stability in mouse serum; assay type: in vitro ADME; conditions: 30 μM in mouse serum, 37°C, at 2 hour; HPLC of supernatant after centrifugation
# Summary of the method: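 Samples taken at 0.5, 1.0, 1.5 and 2 h of serum incubation at 37°C were centrifuged at 14,000 rpm. 20 μL of supernatant was analysed by HPLC.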
# [13] = target: ErbB2 (Homo sapiens, UniProt P04626); assay: siRNA knockdown of ErbB2, confocal binding; assay type: cell-based; conditions: confocal microscopy; mean of 5 cells from 3 images; P=7.8×10^−3
# Chain of ErbB2 (P04626 23-1255): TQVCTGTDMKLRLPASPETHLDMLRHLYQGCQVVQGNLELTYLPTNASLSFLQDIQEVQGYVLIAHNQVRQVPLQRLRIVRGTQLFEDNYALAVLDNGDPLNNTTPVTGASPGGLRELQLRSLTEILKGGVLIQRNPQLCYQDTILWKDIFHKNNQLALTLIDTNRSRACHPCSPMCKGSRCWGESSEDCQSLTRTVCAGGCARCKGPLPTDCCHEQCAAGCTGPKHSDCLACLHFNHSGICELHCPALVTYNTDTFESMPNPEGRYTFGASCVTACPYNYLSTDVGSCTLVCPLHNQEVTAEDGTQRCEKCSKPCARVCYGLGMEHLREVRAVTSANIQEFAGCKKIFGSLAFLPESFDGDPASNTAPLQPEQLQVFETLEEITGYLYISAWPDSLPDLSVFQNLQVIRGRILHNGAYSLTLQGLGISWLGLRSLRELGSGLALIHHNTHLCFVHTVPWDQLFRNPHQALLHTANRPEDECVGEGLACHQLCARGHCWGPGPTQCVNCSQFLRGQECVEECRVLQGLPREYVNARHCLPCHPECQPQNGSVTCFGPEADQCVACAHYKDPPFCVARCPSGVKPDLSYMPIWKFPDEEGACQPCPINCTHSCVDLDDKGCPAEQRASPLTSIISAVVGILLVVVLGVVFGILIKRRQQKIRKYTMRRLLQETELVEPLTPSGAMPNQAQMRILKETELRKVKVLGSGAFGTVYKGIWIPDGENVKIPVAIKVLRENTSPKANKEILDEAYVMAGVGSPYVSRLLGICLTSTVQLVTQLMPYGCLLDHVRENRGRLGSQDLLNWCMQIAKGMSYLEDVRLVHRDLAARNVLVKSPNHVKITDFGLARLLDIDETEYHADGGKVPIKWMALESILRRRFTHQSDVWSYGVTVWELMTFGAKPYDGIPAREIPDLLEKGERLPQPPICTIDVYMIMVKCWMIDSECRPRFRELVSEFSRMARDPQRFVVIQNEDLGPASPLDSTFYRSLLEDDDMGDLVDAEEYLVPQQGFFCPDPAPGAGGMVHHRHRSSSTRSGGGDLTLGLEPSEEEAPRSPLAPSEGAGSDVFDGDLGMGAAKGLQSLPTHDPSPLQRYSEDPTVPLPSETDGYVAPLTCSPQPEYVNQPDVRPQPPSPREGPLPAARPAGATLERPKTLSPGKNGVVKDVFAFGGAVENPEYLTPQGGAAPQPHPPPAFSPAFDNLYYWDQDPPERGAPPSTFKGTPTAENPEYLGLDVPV
# [14] = test system: OE33 human esophageal adenocarcinoma cells; assay: Confocal microscopy binding validation; assay type: cell-based
# Summary of the method: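 OE33 cells, kept in RPMI 1640 with 10% FBS and penicillin/streptomycin at 37°C, 5% CO2, grown to ~70% confluence on coverslips. Cells were blocked with 2% BSA/PBS for 30 min, given Cy5.5-labelled peptides, washed 3×, fixed in ice-cold 4% PFA for 10 min and mounted with DAPI. Confocal intensities were quantified from 3 independent images.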
# [15] = test system: OE33 xenograft tumors; assay: Biodistribution, ex vivo organ fluorescence; design: species or system mouse; conditions: nude mice, 300 μM in 150 μL PBS, 2 hours
# [16] = human esophageal specimens ex vivo, confocal microscopy, 0.5 μM, 10 min, RT
compound,measurement,setting,value
CN1C(=CC=CC=CC2=[N+](CCCCCC(=O)NCCCC[C@H](NC(=O)[C@H](CCCCNC(=O)COCCOCCOCCNC(=O)[C@H](Cc3ccccc3)NC(=O)[C@H](CCCNC(=N)N)NC(=O)[C@@H]3CCCN3C(=O)[C@H](CC(N)=O)NC(=O)[C@@H]3CCCN3C(=O)[C@H](CO)NC(=O)[C@@H](N)CCCCN)NC(=O)COCCOCCOCCNC(=O)[C@H](CCC(=O)O)NC(=O)[C@H](CCCNC(=N)N)NC(=O)[C@@H]3CCCN3C(=O)[C@H](CCCCN)NC(=O)[C@H](Cc3c[nH]cn3)NC(=O)[C@H](CCCNC(=N)N)NC(=O)[C@@H](N)CCC(N)=O)C(N)=O)c3ccc4ccccc4c3C2(C)C)C(C)(C)c2c1ccc1ccccc21 [QRH*-KSP*-E3-Cy5.5] (I: H-QRHKPRE[AEEEA]KK(X1)-NH2 / II: H-KSPNPRF[AEEEA]; amide I:9-II:C; N-terminus and C-terminus assumed),time at which signal returns to baseline (systemic clearance),[1],~ 24 hours
same,tissue to tissue ratio at 2 h,[2],2.39 ± 0.52
same,affinity compared with either monomer alone,[3],2 fold
same,degradation in PBS containing 0.1% BSA,[4],No noticeable degradation
same,association time (printed in brackets after k),[5],4.5 min
same,hydrophilicity,[6],good hydrophilicity
same,time at which internalization begins,[7],8 min
same,time at which internalization reaches near completion,[7],40 min
same,acute toxicity on histology (H&E),[8],no evidence of acute toxicity
same,"fluorescence intensity, siCL (control) versus siEGFR (knockdown) SKBr3 cells",[9],significantly greater intensity
same,downstream change in AKT (p-AKT) and ERK (p-ERK),"[10]; heterodimer at 1, 5 and 20 μM",no downstream change
same,phosphorylation of EGFR (p-EGFR) or ErbB2 (p-ErbB2),"[10]; heterodimer at 1, 5 and 20 μM",no change
same,AUC of ROC curve,[11],0.95
same,fluorescence intensity with SQ and BE,[11]; [16],minimal fluorescence intensity
same,fluorescence signal with HGD and EAC,[11]; [16],increased signal
same,area of new formed peak (may arise from degradation),[12],about 20%
same,"fluorescence intensity, siCL (control) versus siErbB2 (knockdown) SKBr3 cells",[13],significantly greater intensity
same,binding to surface of OE33 cells,"[14]; 1 μM, 30 min, 4°C",strong binding
same,fluorescence intensity compared with either monomer alone,[14]; binding to OE33 cells,3 fold
same,uptake in kidney,[15]; supports renal clearance,High uptake
same,uptake in tumor relative to muscle,"[15]; OE33 xenograft, n = 6",3 fold
"C[C@H](NC(=O)CNC(=O)CNC(=O)CN)C(=O)NCC(=O)NCC(=O)NCC(=O)NCCCC[C@H](NC(=O)CNC(=O)CNC(=O)CNC(=O)[C@H](C)NC(=O)CNC(=O)CNC(=O)CN)C(=O)N[C@@H](CCCCNC(=O)CCCCC[N+]1=C(C=CC=CC=C2N(C)c3ccc4ccccc4c3C2(C)C)C(C)(C)c2c1ccc1ccccc21)C(N)=O [(GGGAGGG)2KK-Cy5.5, reference compound] (I: H-GGGAGGGKK(X1)-NH2 / II: H-GGGAGGG; amide I:8-II:C)",tissue to tissue ratio at 2 h,[2],1.43 ± 0.28
KSPNPRF [KSP*-Cy5.5],AUC of ROC curve,[11],0.91
"CS(=O)(=O)CCNCc1ccc(-c2ccc3ncnc(Nc4ccc(OCc5cccc(F)c5)c(Cl)c4)c3c2)o1 [lapatinib, reference compound]","expression of p-ErbB2, p-AKT and p-ERK",[10]; lapatinib 100 nM,reduced expression
"EGF: endogenous ligand for EGFR, positive control","phosphorylation of AKT (p-AKT) and ERK (p-ERK), positive control",[10]; EGF 100 ng/mL,strong phosphorylation activity
QRHKPRE [QRH*-Cy5.5],AUC of ROC curve,[11],0.79
